Measurements from different studies.
Each line is one published result; the experiments were not run side by side.
EGFR A750P/del747-749: Epidermal growth factor receptor (EGFR, Homo sapiens, UniProt P00533, A750P/del747-749)
EGFR L858R/T790M: Epidermal growth factor receptor (EGFR, Homo sapiens, UniProt P00533, L858R/T790M)
EGFR: Epidermal growth factor receptor (EGFR, Homo sapiens, UniProt P00533)
EGFR del747-750/T751S: Epidermal growth factor receptor (EGFR, Homo sapiens, UniProt P00533, del747-750/T751S)
EGFR L858R: Epidermal growth factor receptor (EGFR, Homo sapiens, UniProt P00533, L858R)
EGFR G719S: Epidermal growth factor receptor (EGFR, Homo sapiens, UniProt P00533, G719S)
EGFR del746-750: Epidermal growth factor receptor (EGFR, Homo sapiens, UniProt P00533, del746-750)
EGFR del752-759: Epidermal growth factor receptor (EGFR, Homo sapiens, UniProt P00533, del752-759)
EGFR L861Q: Epidermal growth factor receptor (EGFR, Homo sapiens, UniProt P00533, L861Q)
EGFR G719C: Epidermal growth factor receptor (EGFR, Homo sapiens, UniProt P00533, G719C)

`CO[C@@H](C)c1c(Nc2ccc([C@H](N(C)C(=O)C3CCS(=O)(=O)CC3)C(F)(F)F)cc2)cnc2cc(Cl)nn12` has a remaining binding of 99% (EGFR A750P/del747-749; cell-free assay; competition with immobilised ligand; 1 µM).
For `CN(c1nccc(-c2cnn3ncccc23)n1)C1CC1`, the remaining binding was 100% (EGFR L858R/T790M; binding; 1 µM).
The remaining binding of `COc1cnc(Nc2cccc(S(N)(=O)=O)c2)nc1N1CCN(c2ccccc2)CC1` is reported as 100% (EGFR A750P/del747-749; binding; competition with immobilised ligand; 1 µM).
The remaining binding of `Cc1ccc(NC(=O)c2ccc(CN3CCN(C)CC3)cc2)cc1Nc1nccc(-c2cccnc2)n1` is reported as 71% (EGFR; cell-free assay; competition with immobilised ligand; 10 µM).
`CN(c1ccnc(CNc2nc(Nc3ccc4c(c3)CC(=O)N4)ncc2C(F)(F)F)n1)S(C)(=O)=O` gave a remaining binding of 83% (EGFR del747-750/T751S; cell-free assay; competition with immobilised ligand; 1 µM).
With `CN1CCN(c2ccc(Nc3nccc(-c4cccc([N+](=O)[O-])c4)n3)cc2C(F)(F)F)CC1` the remaining binding was 72% (EGFR L858R; binding; 10 µM).
For `CN(C)c1ncc(F)c(-c2cnn3ncccc23)n1`, the remaining binding was 100% (EGFR G719S; binding; 1 µM).
`C[C@@H](c1cccc(C#N)c1)n1cc(Cl)cc(C(N)=O)c1=N` gave a remaining binding of 93% (EGFR del746-750; cell-free assay; competition with immobilised ligand; 1 µM).
`O=C(c1ccc(Nc2nccc(-c3cc4ccccc4s3)n2)cc1)N1CCC(N2CCCC2)CC1` has a remaining binding of 58% (EGFR L858R/T790M; binding; competition with immobilised ligand; 1 µM).
For `C[C@@H]1CCN(c2nccc(-c3cnn4ncccc34)n2)C1`, the remaining binding was 88% (EGFR del752-759; binding; 1 µM).
The remaining binding of `CC(=O)N1CCC(c2ccc(C(=O)NC(=N)N)cc2C(F)(F)F)CC1` is reported as 90% (EGFR del752-759; cell-free assay; competition with immobilised ligand; 1 µM).
For `COc1ccnn2ncc(-c3ccnc(N(C)C)n3)c12`, the remaining binding was 97% (EGFR L861Q; binding; 1 µM).
For `c1cncc(-c2cccc(Nc3nccc(NC4CCCCC4)n3)c2)c1`, the remaining binding was 70% (EGFR G719C; binding; competition with immobilised ligand; 10 µM).
The remaining binding of `COc1cnc(Nc2cccc(S(N)(=O)=O)c2)nc1N1CCN(c2ccccc2)C(=O)C1` is reported as 72% (EGFR L858R/T790M; binding; competition with immobilised ligand; 1 µM).
The remaining binding of `O=C(NCCCN1CCOCC1)c1ccc(Nc2ncc(Cl)c(-c3ccc(Cl)s3)n2)cc1` is reported as 72% (EGFR A750P/del747-749; binding; competition with immobilised ligand; 1 µM).
`O=C(Nc1c[nH]nc1C(=O)NC1CCNCC1)c1cc(F)cc(F)c1` has a remaining binding of 96% (EGFR; binding; competition with immobilised ligand; 1 µM).
`O=C(NCCCN1CCOCC1)c1ccc(Nc2nccc(-c3cc4ccccc4s3)n2)cc1` has a remaining binding of 100% (EGFR G719S; binding; competition with immobilised ligand; 1 µM).
`O=C(NCC1CCOCC1)c1n[nH]cc1NC(=O)c1c(F)cccc1F` gave a remaining binding of 100% (EGFR L861Q; binding; competition with immobilised ligand; 1 µM).
With `O=C(NC1CCC1)c1ccc2nc(-c3cccc(NS(=O)(=O)NCCN4CCCCC4)c3)cn2c1` the remaining binding was 100% (EGFR A750P/del747-749; cell-free assay; competition with immobilised ligand; 10 µM).
With `O=C(c1ccc(Nc2ncc(Cl)c(-c3ccc(Cl)s3)n2)cc1)N1CCC(N2CCCC2)CC1` the remaining binding was 96% (EGFR del752-759; binding; competition with immobilised ligand; 1 µM).
For `CN1CCN(c2ccc(Nc3nccc(-c4ccccc4)n3)cc2C(F)(F)F)CC1`, the remaining binding was 64% (EGFR G719C; binding; 10 µM).
`CNCc1ccccc1-c1csc([C@H](C)Nc2nc(C)nc3cc(OC)c(OC)cc23)c1` gave a remaining binding of 100% (Epidermal growth factor receptor (EGFR, Homo sapiens, UniProt P00533, del747-752/P753S); cell-free assay; competition with immobilised ligand; 1 µM).
The remaining binding of `N#Cc1ccccc1CSc1nnc2c(n1)[nH]c1ccccc12` is reported as 100% (EGFR; binding; competition with immobilised ligand; 10 µM).
The remaining binding of `Nc1ncc2c(n1)-c1c([nH]c3ccc(C#CC4CC4)cc13)CCCC2` is reported as 92% (EGFR L861Q; binding; competition with immobilised ligand; 1 µM).
For `CC(C)(O)c1cncc(-c2nc3ccc(F)cc3n2C2CC2)c1`, the remaining binding was 100% (EGFR L861Q; cell-free assay; competition with immobilised ligand; 1 µM).
The remaining binding of `CCN1CCN(Cc2ccc(C(=O)Nc3ccc(C)c(Oc4ccc5c(c4)CC(=O)N5)c3)cc2C(F)(F)F)CC1` is reported as 100% (EGFR; binding; competition with immobilised ligand; 1 µM).
The remaining binding of `COc1ncc2cc3ccccc3nc2c1C#N` is reported as 96% (EGFR del752-759; cell-free assay; competition with immobilised ligand; 5 µM).
`CNC(=O)[C@@H]1CC[C@@H](n2c(-c3ccc4cnccc4c3)nc3ccc(C(=O)NCc4cccc(C(N)=O)c4)cc32)C1` gave a remaining binding of 100% (EGFR A750P/del747-749; binding; competition with immobilised ligand; 1 µM).
For `O=C(c1ccc(Nc2ncc(Cl)c(-c3cc4ccccc4s3)n2)cc1)N1CCC(N2CCCC2)CC1`, the remaining binding was 89% (EGFR del747-750/T751S; binding; competition with immobilised ligand; 1 µM).
`N[C@H]1CCN(c2nccc(-c3cnn4ncccc34)n2)C1` has a remaining binding of 98% (EGFR del746-750; binding; 1 µM).
With `Cc1cnc(Nc2ccc(C(=O)N3CCC(N4CCCC4)CC3)cc2)nc1-c1cc2ccccc2s1` the remaining binding was 72% (EGFR L858R; binding; competition with immobilised ligand; 1 µM).
The remaining binding of `CN(C)c1nccc(-c2cnc3ncccn23)n1` is reported as 58% (Epidermal growth factor receptor (EGFR, Homo sapiens, UniProt P00533, T790M); binding; 1 µM).
With `CS(=O)(=O)NCC[C@H](NC(=O)c1cncc2c1cnn2-c1ccc(F)cc1)c1ccnc(S(C)(=O)=O)c1` the remaining binding was 83% (EGFR L858R; cell-free assay; competition with immobilised ligand; 1 µM).
The remaining binding of `c1cnn2ncc(-c3ccnc(N4CCC45COC5)n3)c2c1` is reported as 100% (EGFR G719C; binding; 1 µM).
With `O=C(Nc1cccnn1)N1CC(C/C=C/c2cncc(Oc3ccc(C(F)(F)F)cn3)n2)C1` the remaining binding was 100% (EGFR del747-750/T751S; cell-free assay; competition with immobilised ligand; 1 µM).
